Results taken from ChEMBL document CHEMBL5346918, “Design, synthesis and biological evaluation of Nucleosidic CD99 inhibitors that selectively reduce Ewing sarcoma viability” (Eur J Med Chem, 2023).
Activity calls are given as the source filed them. The calls are words filed in the database; no cut-off is given here.

What was measured:
[1] = Cytotoxicity against human A4573 cells assessed as reduction in cell viability incubated for 48 hrs by CellTiter-Blue reagent based […] assay; assay type: functional; details: A4573, 48 h
Outline: (§1)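 Cells seeded and grown to 60–80% confluency (usually 18–24 h), then treated 48 h with a range of concentrations prepared in each line's medium. CellTiter-Blue reagent added at the end of treatment and incubated 3–5 h at 37 °C, 5% CO₂. Fluorescence read at 560 nm excitation and 590 nm emission. IC50 from nonlinear regression, log(inhibitor) vs. normalized response.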

TC-32 [2] = assay: Cytotoxicity against human TC-32 cells assessed as reduction in cell viability incubated for 48 hrs by CellTiter-Blue reagent based […] assay; assay type: functional; details: TC-32, 48 h; outline: as §1
[3] = Cytotoxicity against human TC71 cells assessed as reduction in cell viability incubated for 48 hrs by CellTiter-Blue reagent based […] assay; assay type: functional; details: TC-71, 48 h; outline: as §1
SAOS-2 = assay: Cytotoxicity against human SAOS-2 cells assessed as reduction in cell viability incubated for 48 hrs by CellTiter-Blue reagent based […] assay; assay type: functional; details: SAOS-2, 48 h; outline: as §1
U2OS [4] = assay: Cytotoxicity against human U2OS cells assessed as reduction in cell viability incubated for 48 hrs by CellTiter-Blue reagent based […] assay; assay type: functional; outline: as §1
TC-32 [5] = assay: Induction of apoptosis in human TC-32 cells assessed as PARP cleavage at 0.1 to 0.4 uM incubated for 48 hrs by western blot analysis; assay type: functional, cell-based; details: dose 0.1-0.4 µM
Outline: (§2)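 Cells treated 48 h with three concentrations per agent (0.1, 0.2 or 0.4 μM for one; 10, 20 or 40 μM for another). Total cell lysates immunoblotted for PARP and caspase 3 and their cleaved products. Actin used as loading control and for normalization. ECL signal imaged on PVDF, bands quantified by densitometry.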

TC-32 [6] = assay: Induction of apoptosis in human TC-32 cells assessed as caspase-3 cleavage at 0.1 to 0.4 uM incubated for 48 hrs by western blot analysis; assay type: functional, cell-based; details: dose 0.1-0.4 µM; outline: as §2
U2OS [7] = assay: Induction of apoptosis in human U2OS cells assessed as PARP cleavage at 0.1 to 0.4 uM incubated for 48 hrs by western blot analysis; assay type: functional, cell-based; details: dose 0.1-0.4 µM; outline: as §2
U2OS [8] = assay: Induction of apoptosis in human U2OS cells assessed as caspase-3 cleavage at 0.1 to 0.4 uM incubated for 48 hrs by western blot analysis; assay type: functional, cell-based; details: dose 0.1-0.4 µM; outline: as §2
TC-32 [9] = assay: Induction of apoptosis in human TC-32 cells assessed as increase in hypodiploid subG1 population at 0.1 to 0.4 uM incubated for 48 hrs by propidium iodide staining based flow cytometry; assay type: functional, cell-based; details: dose 0.1-0.4 µM
Outline: (§3)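 Treatment same as the apoptosis blots (48 h; 0.1–0.4 μM or 10–40 μM). Adherent cells trypsinized and pooled with floating cells, then washed in PBS. Fixed in ice-cold 70% ethanol 1 h on ice, rehydrated, RNase A 100 μg/mL. Stained with propidium iodide at 50 μg/mL final for 1 h on ice. Sub-G1 fraction read by flow cytometry.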

U2OS [10] = assay: Induction of apoptosis in human U2OS cells assessed as increase in hypodiploid subG1 population at 0.1 to 0.4 uM incubated for 48 hrs by propidium iodide staining based flow cytometry; assay type: functional, cell-based; details: dose 0.1-0.4 µM; outline: as §3

| Structure (SMILES) | IC50 [1] [µM] | IC50 (TC-32 [2]) [µM] | IC50 [3] [µM] | IC50 (SAOS-2) [µM] | IC50 (U2OS [4]) [µM] | Activity (TC-32 [5]) | Activity (TC-32 [6]) | Activity (U2OS [7]) | Activity (U2OS [8]) | Activity (TC-32 [9]) | Activity (U2OS [10]) |
| --- | --- | --- | --- | --- | --- | --- | --- | --- | --- | --- | --- |
| Nc1ncnc2c1ncn2[C@H]1C[C@H](O)[C@@H](CN2CCOCC2)O1 | ≥ 50 | ≥ 50 | ≥ 50 | ≥ 50 | ≥ 50 |  |  |  |  |  |  |
| Nc1nc(Cl)nc2c1ncn2[C@@H]1O[C@H](COc2cc(C(=O)O)cc(C(=O)O)c2)[C@@H](O)[C@@H]1F |  | ≥ 100 | 96.7 | 86.5 | ≥ 100 |  |  |  |  |  |  |
| Nc1ncnc2c1ncn2[C@H]1C[C@H](O)[C@@H](C(=O)O)O1 | ≥ 50 | ≥ 50 | ≥ 50 | ≥ 50 | ≥ 50 |  |  |  |  |  |  |
| Nc1ncnc2c1ncn2[C@@H]1C[C@@H](O)[C@H](CN2CCOCC2)O1 | ≥ 50 | ≥ 50 | ≥ 50 | ≥ 50 | ≥ 50 |  |  |  |  |  |  |
| Nc1nc(-c2cccnc2)nc2c1ncn2[C@H]1C[C@H](O)[C@@H](CO)O1 | 54.4 | 52.2 | 29.3 | 110 | 162 |  |  |  |  |  |  |
| Nc1ncnc2c1ncn2[C@@H]1O[C@H](CN2CCOCC2)[C@@H](O)[C@H]1F | ≥ 50 | ≥ 50 | ≥ 50 | ≥ 50 | ≥ 50 |  |  |  |  |  |  |
| Nc1nc(-c2ccsc2)nc2c1ncn2[C@@H]1O[C@H](CO)[C@@H](O)[C@@H]1F | ≥ 50 | ≥ 50 | ≥ 50 | ≥ 50 | ≥ 50 |  |  |  |  |  |  |
| CS(=O)(=O)C[C@H]1O[C@@H](n2cnc3c(N)nc(Cl)nc32)C[C@@H]1O | ≥ 50 | ≥ 50 | 36 | ≥ 50 | ≥ 50 |  |  |  |  |  |  |
| Nc1nc(Cl)nc2c1ncn2[C@@H]1O[C@H](CO)[C@@H](O)[C@@H]1F [CLOFARABINE] | 0.18 | 0.13 | 0.09 | ≥ 50 | ≥ 50 | Active | Active | inactive | inactive | Active | inactive |
| Nc1nc(N2CCOCC2)nc2c1ncn2[C@@H]1O[C@H](CN2CCOCC2)[C@@H](O)[C@@H]1F |  | ≥ 100 | ≥ 100 | ≥ 100 | ≥ 100 |  |  |  |  |  |  |
| Nc1nc(Cl)nc2c1ncn2[C@@H]1O[C@H](CN2CCOCC2)[C@@H](O)[C@@H]1F |  | ≥ 100 | ≥ 100 | ≥ 100 | ≥ 100 |  |  |  |  |  |  |
| Nc1ncnc2c1ncn2[C@@H]1O[C@H](C(=O)O)[C@@H](O)[C@H]1F | ≥ 50 | ≥ 50 | ≥ 50 | ≥ 50 | ≥ 50 |  |  |  |  |  |  |
| Nc1nc(Cl)nc2c1ncn2[C@H]1C[C@H](O)[C@@H](CN2CCOCC2)O1 |  | ≥ 100 | ≥ 100 | 97.3 | ≥ 100 |  |  |  |  |  |  |
| Nc1ncnc2c1ncn2[C@@H]1O[C@H](CN2CCOCC2)[C@@H](O)[C@@H]1F | ≥ 50 | ≥ 50 | ≥ 50 | ≥ 50 | ≥ 50 |  |  |  |  |  |  |
| C=C1O[C@@H](n2cnc3c(N)nc(N4CCOCC4)nc32)[C@@H](F)[C@@H]1O |  | 98 | ≥ 100 | 97.3 | 67 |  |  |  |  |  |  |
| Nc1nc(-c2ccsc2)nc2c1ncn2[C@H]1C[C@H](O)[C@@H](CO)O1 | ≥ 50 | ≥ 50 | ≥ 50 | ≥ 50 | ≥ 50 |  |  |  |  |  |  |
| Nc1ncnc2c1ncn2[C@@H]1O[C@H](C(=O)O)[C@@H](O)[C@@H]1F | ≥ 50 | ≥ 50 | ≥ 50 | ≥ 50 | ≥ 50 |  |  |  |  |  |  |
| Nc1ncnc2c1ncn2[C@@H]1C[C@@H](O)[C@H](C(=O)O)O1 | ≥ 50 | ≥ 50 | ≥ 50 | ≥ 50 | ≥ 50 |  |  |  |  |  |  |
| Nc1nc(-c2ccncc2)nc2c1ncn2[C@H]1C[C@H](O)[C@@H](CO)O1 | ≥ 50 | ≥ 50 | ≥ 50 | ≥ 50 | ≥ 50 |  |  |  |  |  |  |
| Nc1nc(Cl)nc2c1ncn2[C@H]1C[C@H](O)[C@@H](COc2cc(C(=O)O)cc(C(=O)O)c2)O1 |  | ≥ 100 | ≥ 100 | ≥ 100 | ≥ 100 |  |  |  |  |  |  |
| Nc1nc(-c2ccoc2)nc2c1ncn2[C@@H]1O[C@H](CO)[C@@H](O)[C@@H]1F | ≥ 50 | ≥ 50 | ≥ 50 | ≥ 50 | ≥ 50 |  |  |  |  |  |  |
| Nc1nc(Cl)nc2c1ncn2[C@H]1C[C@H](O)[C@@H](CO)O1 [CLADRIBINE] | 1.49 | 2.92 | 1.1 | ≥ 50 | ≥ 50 |  |  |  |  |  |  |
| Nc1nc(-c2ccoc2)nc2c1ncn2[C@H]1C[C@H](O)[C@@H](CO)O1 | 77.5 | 55 | 67.8 | 172 | 199 |  |  |  |  |  |  |
| CS(=O)(=O)C[C@H]1O[C@@H](n2cnc3c(N)nc(Cl)nc32)[C@@H](F)[C@@H]1O | ≥ 50 | ≥ 50 | 31.4 | ≥ 50 | ≥ 50 |  |  |  |  |  |  |
| Nc1nc(-c2ccncc2)nc2c1ncn2[C@@H]1O[C@H](CO)[C@@H](O)[C@@H]1F | ≥ 50 | ≥ 50 | ≥ 50 | ≥ 50 | ≥ 50 |  |  |  |  |  |  |
| CSC[C@H]1O[C@@H](n2cnc3c(N)nc(SC)nc32)[C@@H](F)[C@@H]1O | ≥ 50 | ≥ 50 | ≥ 50 | ≥ 50 | ≥ 50 |  |  |  |  |  |  |
